Values after ≈ are worked out from the molar mass of the structure shown.

Here are results for 17 compounds from ChEMBL document CHEMBL1811771, “Synthesis and antimycobacterial activities of non-purine analogs of 6-aryl-9-benzylpurines: Imidazopyridines, pyrrolopyridines, benzimidazoles, and indoles” (Bioorg Med Chem, 2011).

Series [1] has as its system Mycobacterium tuberculosis. Kind of series: Antimycobacterial activity against Mycobacterium tuberculosis H37Rv after 4 days by MABA assay. It is filed as functional. The note with it: 96 h. (The colour change of resazurin is a common sign of viable cells or microbes.)
Series [2] concerns Staphylococcus aureus. In words: Antimicrobial activity against Staphylococcus aureus ATCC 29213 by broth microdilution method. It is filed as functional. The essentials: (§1)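 Broth microdilution in cation-adjusted Mueller-Hinton broth against the QC strain, following the standard method for inoculum preparation and incubation. Samples were serially diluted twofold from 16 to 0.125, in triplicate, with DMSO as solvent and diluent. A gentamicin accuracy control was made up in water and diluted in broth. MIC was the lowest concentration giving complete growth inhibition, read by eye.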
On the technique in general: In broth dilution the organism is exposed to a series of concentrations in liquid medium.

The subject of series [3] is Escherichia coli. Kind of series: Antimicrobial activity against Escherichia coli ATCC 25922 by broth microdilution method. It is filed as functional. A digest of the protocol:
as §1

Series [4] has as its system Mycobacterium tuberculosis. Kind of series: Antimycobacterial activity against Mycobacterium tuberculosis H37Rv at 128 uM after 4 days by MABA assay. The format is functional.
Series [5] deals with Vero. In words: Cytotoxicity against african green monkey Vero cells at 128 uM. The format is cell-based. The note with it: chlorocebus sabaeus.
A short description of series [6]: Selectivity index, ratio of EC50 for african green monkey VERO cells to MIC for Mycobacterium tuberculosis H37Rv. The format is functional.
For series [7], the system named is Vero. Kind of series: Cytotoxicity against african green monkey Vero cells. The format is ADME, cell-based. Conditions: Chlorocebus sabaeus.
Series [8] has as its system Mycobacterium tuberculosis. In words: Antimycobacterial activity against Mycobacterium tuberculosis H37Rv transfected with pFPCA-luxAB grown under anaerobic condition for 10 days followed by 24 hrs incubation under aerobic condition by LORA assay. The format is functional.
Series [9] deals with Mycobacterium tuberculosis. Kind of series: Antimycobacterial activity against Mycobacterium tuberculosis H37Rv transfected with pFPCA-luxAB at 128 uM with pFPCA-luxAB grown under anaerobic condition for 10 days followed by 24 hrs incubation under aerobic condition by LORA assay. The format is functional.
The subject of series [10] is Mycobacterium tuberculosis. In words: Antimycobacterial activity against Mycobacterium tuberculosis H37Rv at 21 uM after 4 days by MABA assay. It is filed as functional. The note with it: 96 h.

`COc1ccc(Cn2ccc3c(-c4ccco4)ncnc32)cc1`: the lowest concentration to inhibit growth in series [1] (MIC) was 0.16 µM (≈ 0.0489 µg/mL).
In series [1], `COc1ccc(Cn2ccc3c(-c4ccco4)nc(Cl)nc32)cc1` yielded an MIC of 0.08 µM (≈ 0.0272 µg/mL).
As to `COc1ccc(Cn2cnc3c(-c4ccco4)ccnc32)cc1`, the values for the minimum inhibitory concentration (MIC) in series [2], in series [1] and in [3] were greater than 16 µg/mL, 63 µM (≈ 19.2 µg/mL) and greater than 16 µg/mL, respectively.
For the compound `COc1ccc(Cn2cnc3c(-c4ccco4)cc(Cl)nc32)cc1`, the MIC in series [2] was greater than 16 µg/mL; in series [1], greater than 128 µM; in series [3], greater than 16 µg/mL. Besides, the Activity in [4] was 37%.
As for `COc1ccc(Cn2cnc3c(-c4ccco4)nccc32)cc1`, in [5], the Activity turned out to be 0%. Besides, the MIC in series [2] was greater than 16 µg/mL; in series [1] it was 0.84 µM (≈ 0.256 µg/mL); in series [8] it was 80 µM (≈ 24.4 µg/mL); in series [3] it was greater than 16 µg/mL. In addition, the “Selectivity Index” value in [6] is listed as greater than 150. The compound further showed an IC50 in series [7] greater than 128 µM.
Take `COc1ccc(Cn2cnc3c(-c4ccco4)nc(Cl)cc32)cc1`: in [5], the Activity was found to be 30%. The MIC is greater than 16 µg/mL in [2], 0.16 µM (≈ 0.0544 µg/mL) in [1], 48 µM (≈ 16.3 µg/mL) in series [8] and greater than 16 µg/mL in series [3]. Moreover, the “Selectivity Index” value in series [6] is greater than 800. In series [7], this compound yielded an IC50 greater than 128 µM.
For the compound `COc1ccc(Cn2ccc3c(-c4ccco4)ccnc32)cc1`, the MIC in series [2] is greater than 16 µg/mL; in series [1], 44 µM (≈ 13.4 µg/mL); in [3] it was greater than 16 µg/mL.
Consider `COc1ccc(Cn2ccc3c(-c4ccco4)cc(Cl)nc32)cc1`, for which the minimal inhibitory concentration (MIC) in series [2] was greater than 16 µg/mL; in series [1] it was greater than 128 µM; in series [3], greater than 16 µg/mL. This compound also had an Activity in series [4] of 86%.
`COc1ccc(Cn2ccc3c(-c4ccco4)nccc32)cc1`: the MIC is greater than 16 µg/mL in [2], 1.4 µM (≈ 0.426 µg/mL) in [1], 28 µM (≈ 8.52 µg/mL) in [8] and greater than 16 µg/mL in series [3]. Besides, in series [6], the “Selectivity Index” value is recorded as 8.6. The IC50 in series [7] is 12 µM.
Regarding `COc1ccc(Cn2ccc3c(-c4ccco4)nc(Cl)cc32)cc1`, the MIC was greater than 16 µg/mL in series [2], 0.09 µM (≈ 0.0305 µg/mL) in series [1], greater than 128 µM in [8] and greater than 16 µg/mL in series [3]. In addition, in series [6], the “Selectivity Index” value stood at 644. Half-maximal inhibition in [7] (IC50) was put at 58 µM. For the same compound, the Activity in series [9] is listed as 53%.
For `COc1ccc(Cn2cnc3c(-c4ccco4)cccc32)cc1`, the MIC in [2] is greater than 16 µg/mL; in series [1] it was 29 µM (≈ 8.83 µg/mL); in series [3] it was greater than 16 µg/mL.
For `COc1ccc(Cn2ccc3c(-c4ccco4)cccc32)cc1`, at 21 µM the inhibition in series [10] was 0%. For the same compound, the MIC was greater than 16 µg/mL in series [2], greater than 21 µM in series [1] and greater than 16 µg/mL in series [3].
`COc1ccc(Cn2cnc3c(-c4ccco4)ncnc32)cc1`: the MIC in [1] worked out at 2.1 µM (≈ 0.643 µg/mL).
The compound `COc1ccc(Cn2cnc3c(-c4ccco4)nc(Cl)nc32)cc1` came in with an MIC in series [1] of 0.36 µM (≈ 0.123 µg/mL).
On to `NNC(=O)c1ccncc1` [ISONIAZID], for which the MIC was 0.28 µM (≈ 0.0384 µg/mL) in [1] and greater than 128 µM in series [8].
With `O=[N+]([O-])c1cn2c(n1)OC[C@@H](OCc1ccc(OC(F)(F)F)cc1)C2` [PRETOMANID], the MIC stood at 0.44 µM (≈ 0.158 µg/mL) in series [1] and 3.11 µM (≈ 1.12 µg/mL) in series [8].
The like results for `CO[C@H]1/C=C/O[C@@]2(C)Oc3c(C)c(O)c4c(O)c(c(/C=N/N5CCN(C)CC5)c(O)c4c3C2=O)NC(=O)/C(C)=C\C=C\[C@H](C)[C@H](O)[C@@H](C)[C@@H](O)[C@@H](C)[C@H](OC(C)=O)[C@@H]1C` [RIFAMPIN] were, in that order, 0.09 µM (≈ 0.0741 µg/mL) and 0.97 µM (≈ 0.798 µg/mL).

The term MIC denotes the smallest concentration in the dilution series that meets the test's criterion for growth inhibition. For orientation: IC50 means the concentration that inhibits the measured activity by half. As usually defined, the inhibition is the relative decrease from the control value, in per cent.
